This is a sample that favours compounds with a hit; in the whole collection about 3.6% have one here.
MITF TRPM1 HTS: activators of MITF-driven TRPM1 promoter reporter, primary screen, cell-based, SK-MEL-5, luciferase, single point | SK-MEL-5 TRPM1-promoter luciferase, 24 h; % of positive control, neutral wells = 0 | activation, % at 12.5 µM | actives 0.75% (n = 300,000);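 active = mean activation of at least 80% with every replicate also reaching 80%; inconclusive = mean reaches 80% but some replicate falls short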
Wnt act: Wnt/beta-catenin pathway activators, primary screen, cell-based, plate reader, single point; Wnt/beta-catenin reporter cell assay, activator; activation, % at 9.35 µM; actives 1.2% (n = 300,000); AID 743398, 2014; in the data active = activation above about 30%, passing the limit was not always enough; inconclusive = no clear call, values can overlap the other calls
HSF1 activator: HSF-1 activators, primary screen, NIH3T3-HGL cells, MG132 stress, luminescence, single point; NIH3T3-HGL HSF-1 luciferase reporter, 8 h; 100% = twice DMSO control signal; activation, % at 9 µM; actives 1.7% (n = 300,000); AID 504408, 2011;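 active = mean replicate activation of at least 50% with a set share of replicates each reaching 50%; inconclusive = only one of those two conditions met; inactive = mean below 50% and too few replicates reaching it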
SR-BI uptake up: activators of SR-BI mediated DiI-HDL uptake, primary screen, ldlA[mSR-BI] CHO cells, DiI fluorescence | 3 h; 100 = double the neutral-control signal | activation, % at 12.5 µM | actives 0.096% (n = 320,000) | AID 504775, 2011;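 active = mean replicate activation of at least 60% and every replicate at or above 60%; inconclusive = mean or all-replicate condition met, but not both; inactive = mean below 60% and not all replicates reaching 60%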
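Test system: SR-BI-overexpressing, LDLR-lacking CHO cells; Medium: Ham's F12 with 0.5% BSA, HEPES 25 mM, pH 7.4; Schedule: 3 h, 37 °C; Technique: bottom-read fluorescence, 550/595 nm.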
SR-BI DiI inh: inhibitors of SR-BI mediated HDL lipid uptake, primary screen, ldlA[mSR-BI] cells, fluorescence, single point; inhibition, % at 12.5 µM; ldlA[mSR-BI] CHO cells, DiI-HDL uptake fluorescence, 3 h; actives 0.96% (n = 320,000);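 active = mean replicate inhibition of at least 70% and a set share of replicates each scoring 70 or more; inconclusive = meets just one of the two criteria; inactive = fails both criteria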
Target sequence (Q61009 whole entry, looked up): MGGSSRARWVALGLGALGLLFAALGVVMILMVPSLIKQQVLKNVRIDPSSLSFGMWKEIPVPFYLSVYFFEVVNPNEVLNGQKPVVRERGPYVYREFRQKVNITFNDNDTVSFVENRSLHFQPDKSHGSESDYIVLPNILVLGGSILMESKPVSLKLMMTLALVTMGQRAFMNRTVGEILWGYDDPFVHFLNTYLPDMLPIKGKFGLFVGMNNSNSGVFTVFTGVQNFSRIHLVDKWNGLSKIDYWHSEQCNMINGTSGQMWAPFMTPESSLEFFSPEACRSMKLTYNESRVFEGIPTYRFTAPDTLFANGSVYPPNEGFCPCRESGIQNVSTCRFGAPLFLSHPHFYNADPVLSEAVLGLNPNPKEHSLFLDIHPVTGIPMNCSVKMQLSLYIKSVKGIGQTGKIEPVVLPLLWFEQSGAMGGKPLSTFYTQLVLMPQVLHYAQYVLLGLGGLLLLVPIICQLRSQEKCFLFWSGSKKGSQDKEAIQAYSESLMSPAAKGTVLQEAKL
A number is an active result.

`CCN(CC)CCCN(C(=O)c1cccs1)c1nc(-c2ccc(OC)cc2)cs1` gave HSF1 activator inactive, SR-BI uptake up inactive and SR-BI DiI inh inactive.
COC(=O)CSc1nnc(SCc2ccc(Cl)cc2)s1 was read as MITF TRPM1 HTS inactive, HSF1 activator inactive, SR-BI uptake up inactive and SR-BI DiI inh inactive.
COc1cccc(Cn2c(=O)sc3ccccc3c2=O)c1 was read as MITF TRPM1 HTS inactive, Wnt act inactive, HSF1 activator 81, SR-BI uptake up inactive and SR-BI DiI inh inactive.
Screening COC(=O)c1ccc(C(=O)Nc2nc3cc(N)c(C)cc3s2)cc1 returned MITF TRPM1 HTS inactive, Wnt act inactive, HSF1 activator inactive, SR-BI uptake up inactive and SR-BI DiI inh 81.
Screening CCC(=O)Oc1ccc(C(=O)Nc2cccc(C(=O)NCC(C)C)c2)cc1 returned MITF TRPM1 HTS inactive, HSF1 activator inactive, SR-BI uptake up inactive and SR-BI DiI inh inactive.
`CCOc1ccc(-n2cc(-c3ccc(OC)c(OC)c3)[nH]c2=S)cc1` gave MITF TRPM1 HTS inactive, Wnt act inactive and HSF1 activator 55.
Screening COc1ccc(N2Cc3ccc(OC)c(OC)c3C2=O)cc1 returned MITF TRPM1 HTS 86, Wnt act inactive, HSF1 activator inactive, SR-BI uptake up inactive and SR-BI DiI inh inactive.
Screening CCc1nc(SCC(=O)c2cccs2)c2oc3ccccc3c2n1 returned Wnt act inactive, HSF1 activator 65.9, SR-BI uptake up inactive and SR-BI DiI inh inactive.
Screening C=CCn1c(SCC(=O)N2CCC(C)CC2)nc2c([nH]c3ccccc32)c1=O returned Wnt act inactive.
C/C(=N\NC(=O)c1cccc(N/N=C(\C)c2ccccc2)c1)c1ccccc1 was read as MITF TRPM1 HTS inactive, Wnt act inactive, SR-BI uptake up inactive and SR-BI DiI inh 79.
`CCN(CC)S(=O)(=O)c1ccc2oc(C(=O)NCc3ccc(C)cc3)c(C)c2c1` gave MITF TRPM1 HTS inactive, Wnt act inactive, HSF1 activator inactive, SR-BI uptake up inactive and SR-BI DiI inh 76.
`O=[N+]([O-])c1ccc(NN=Cc2ccccc2O)nc1` gave MITF TRPM1 HTS inactive, Wnt act inactive, SR-BI uptake up inactive and SR-BI DiI inh 88.
For COc1ccc(C(=O)/C=C/c2ccccc2F)c(OC(=O)c2ccc([N+](=O)[O-])cc2)c1 the results were MITF TRPM1 HTS inactive, Wnt act 35, HSF1 activator inactive, SR-BI uptake up inactive and SR-BI DiI inh inactive.
Screening COc1ccccc1C(=O)Nc1ccc2c(C)cc(=O)oc2c1 returned MITF TRPM1 HTS 87.9, Wnt act 48.1, HSF1 activator inactive, SR-BI uptake up inactive and SR-BI DiI inh inactive.
CCN=C1NC(c2ccc(F)cc2)C(C(=O)OC)=C(C)N1Cc1cccc(C(F)(F)F)c1 (configuration not stated) was read as Wnt act inactive.
Screening Cc1cc(C)c2cc(CN(Cc3ccco3)C(=S)NCC3CCCO3)c(=O)[nH]c2c1 (configuration not stated) returned MITF TRPM1 HTS inactive, Wnt act inactive, HSF1 activator 299, SR-BI uptake up inactive and SR-BI DiI inh inactive.
`CC(C)S(=O)(=O)c1csc(NC(=O)Nc2ccc(Cl)cc2)c1` gave Wnt act inactive, HSF1 activator 76.7, SR-BI uptake up inactive and SR-BI DiI inh inactive.
`CC(=O)C1=C(C)N(Cc2ccc(F)cc2)C(=S)NC1c1ccc(Br)cc1` (configuration not stated) gave Wnt act inactive.
For CC1(C)CC(=O)C=C(c2ccc(-c3cnn(Cc4ccccc4)c3)cc2)C1=O the results were Wnt act inactive.
O=C(O)c1cccc2c(/C=N/Nc3ccccn3)c[nH]c12 was read as MITF TRPM1 HTS inactive and HSF1 activator inactive.
Screening COc1cc(-c2nc3cnccn3c2Nc2ccccc2)ccc1O returned MITF TRPM1 HTS inactive, Wnt act inactive, HSF1 activator 56, SR-BI uptake up inactive and SR-BI DiI inh inactive.
For COc1cc(-c2nc3cnccn3c2Nc2ccc(C)cc2)ccc1O the results were MITF TRPM1 HTS inactive, Wnt act inactive, HSF1 activator inactive, SR-BI uptake up inactive and SR-BI DiI inh inactive.
O=C(Nc1cccn2ncnc12)c1ccc(Cl)cc1 was read as MITF TRPM1 HTS inactive, Wnt act inactive, HSF1 activator inactive, SR-BI uptake up inactive and SR-BI DiI inh inactive.
For CN(CC(=O)Nc1ccccc1Br)C(=O)c1cc2c(s1)CCCCC2 the results were MITF TRPM1 HTS inconclusive, Wnt act 43, HSF1 activator inactive, SR-BI uptake up inactive and SR-BI DiI inh inactive.
CC(C)C[C@@H]1COc2cc(N3CCOCC3)ccc2S(=O)(=O)N1 was read as Wnt act inactive.
For O=C(Nc1ccc(S(=O)(=O)N2C[C@@H]3C[C@@H](C2)c2cccc(=O)n2C3)cc1)c1ccc(F)cc1 the results were MITF TRPM1 HTS inactive, Wnt act inactive, SR-BI uptake up inactive and SR-BI DiI inh inactive.
`CC1(CCC(=O)O)C(=O)CCC2C1CCC1(C)C2CCC1(C)O` (configuration not stated) gave MITF TRPM1 HTS inactive, Wnt act 33.2, SR-BI uptake up inactive and SR-BI DiI inh inactive.
For CN(C)Cc1c(C(=O)N/N=C/c2ccc(OCc3c(F)cccc3Cl)cc2)nnn1-c1nonc1N the results were MITF TRPM1 HTS inactive, Wnt act inactive, HSF1 activator 108.5, SR-BI uptake up inactive and SR-BI DiI inh inactive.
For O=C(O)c1ccccc1OC(C(=O)Nc1cc(Cl)cc(Cl)c1)c1ccccc1 (configuration not stated) the results were MITF TRPM1 HTS inactive, Wnt act inactive and HSF1 activator 58.
Cc1ccc(S(=O)(=O)N(C)C)cc1NC(=O)CCc1ccccc1 was read as MITF TRPM1 HTS inactive, Wnt act 48, HSF1 activator inactive, SR-BI uptake up inactive and SR-BI DiI inh inactive.
For CC1=C(C(=O)N2CCCCCC2)CC(CC(=O)NCCN2CCOCC2)C(=O)N1CCC1=CCCCC1 (configuration not stated) the results were Wnt act inactive.
Screening CC(C)(C)c1ccc(/C=N/NC(=O)C2CCCC2)cc1 returned MITF TRPM1 HTS inactive, Wnt act inactive, SR-BI uptake up inactive and SR-BI DiI inh inactive.
For COc1ccc(-n2c(SCC(=O)N3CCCCC3C)nnc2-c2cccnc2)cc1 (configuration not stated) the results were MITF TRPM1 HTS inactive, HSF1 activator inactive, SR-BI uptake up 116.7 and SR-BI DiI inh inactive.
For O=C(NC1=NCCS1)c1cccc(F)c1 the results were Wnt act inactive and HSF1 activator inactive.
For O=C(CSc1ncc(-c2ccccc2)[nH]1)Nc1ccccc1F the results were MITF TRPM1 HTS 88.2, Wnt act inactive and HSF1 activator inactive.

Screening data: PubChem, Broad Institute
